ChEMBL document CHEMBL3525913, “Metabolism-dependent inhibition of CYP3A4 by lapatinib: evidence for formation of a metabolic intermediate complex with a nitroso/oxime metabolite formed via a nitrone intermediate” (Drug Metab Dispos, 2013)

How the values were obtained:
[1] = target: T1, Cytochrome P450 3A4 (Homo sapiens, UniProt P08684); assay: Activity of recombinant CYP3A4 (unknown origin) assessed as compound formation treated with lapatinib at 50 uM by LC/MS/MS analysis; assay type: ADME; conditions: recombinant enzyme
In short: (§1)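 Lapatinib 50 μM (added in DMSO) incubated 30 min at 37°C in 100 mM potassium phosphate pH 7.4 with HLM 1 mg/mL or recombinant CYP3A4+b5 / CYP3A5+b5 100 pmol/mL. Reaction started with NADPH 1 mM. Protein re-isolated by ultracentrifugation (100,000 x g, 4°C, 60 min), washed (KCl/EDTA), resuspended in phosphate buffer, ±2 mM ferricyanide 10 min 37°C, quenched with acetonitrile, then high-resolution LC/MS profiling.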

[2] = system: Liver microsome; assay: Drug level in human liver microsomes treated with lapatinib at 50 uM by LC/MS/MS analysis; assay type: ADME; in short: as §1
[3] = Retention time of the compound by LC/MS/MS analysis relative to lapatinib; assay type: physicochemical
In short: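 Phenyl UPLC column (1.7 μm, 2.1 x 100 mm), 0.1% formic acid in water/acetonitrile, 0.4 mL/min. Gradient: 10% organic for 1 min, to 90% over 13 min, held 0.5 min. Detection by accurate-mass MS. Retention times expressed relative to lapatinib.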

[4] = target: T2, Cytochrome P450 3A5 (Homo sapiens, UniProt P20815); assay: Activity of recombinant CYP3A5 (unknown origin) assessed as compound formation treated with lapatinib at 50 uM by LC/MS/MS analysis; assay type: ADME; conditions: recombinant enzyme; in short: as §1
[5] = system: Liver microsome; assay: Drug metabolism in human liver microsomes assessed as N-((5-(4-(3-chloro-Drug metabolism in human liver microsomes assessed as 5-(4-(3-chloro-4-(3-fluorobenzyloxy)phenylamino)quinazolin-6-yl)furan-2-carbaldehyde formation at 50 uM for 30 mins by LC/MS/MS analysis; assay type: ADME; conditions: 0.5 h; in short: as §1
[6] = target: T1, Cytochrome P450 3A4; assay: Activity of recombinant CYP3A4 (unknown origin) assessed as 2-chloro-4-(6-(5-(hydroxy(2-(methylsulfonyl)ethylamino)methyl)furan-2-yl)quinazolin-4-ylamino)phenol formation at 50 uM for 30 mins by LC/MS/MS analysis; assay type: ADME; conditions: recombinant enzyme, 0.5 h; in short: as §1
[7] = target: T2, Cytochrome P450 3A5; assay: Activity of recombinant CYP3A5 (unknown origin) assessed as 5-(4-(3-chloro-4-(3-fluorobenzyloxy)phenylamino)quinazolin-6-yl)furan-2-carbaldehyde formation at 50 uM for 30 mins by LC/MS/MS analysis; assay type: ADME; conditions: recombinant enzyme, 0.5 h; in short: as §1
[8] = target: T1, Cytochrome P450 3A4; assay: Activity of recombinant CYP3A4 (unknown origin) assessed as N-(3-chloro-4-(3-fluorobenzyloxy)phenyl)-6-(5-((hydroxy(2 (methylsulfonyl)ethyl)amino)methyl)furan-2-yl)quinazolin-4-amine formation at 50 uM for 30 mins by LC/MS/MS analysis; assay type: ADME; conditions: recombinant enzyme, 0.5 h; in short: as §1
[9] = target: T2, Cytochrome P450 3A5; assay: Activity of recombinant CYP3A5 (unknown origin) assessed as 5-(4-(3-chloro-4-(3-fluorobenzyloxy)phenylamino)quinazolin-6-yl)furan-2-carbaldehyde oxime formation at 50 uM for 30 mins by LC/MS/MS analysis; assay type: ADME; conditions: recombinant enzyme, 0.5 h; in short: as §1
[10] = system: Liver microsome; assay: Drug metabolism in human liver microsomes assessed as 5-(4-(3-chloro-4-(3-fluorobenzyloxy)phenylamino)quinazolin-6-yl)furan-2-carbaldehyde oxime formation at 50 uM for 30 mins by LC/MS/MS analysis; assay type: ADME; conditions: 0.5 h; in short: as §1
[11] = target: T2, Cytochrome P450 3A5; assay: Activity of recombinant CYP3A5 (unknown origin) assessed as N-(3-chloro-4-(3-fluorobenzyloxy)phenyl)-6-(5-((hydroxy(2 (methylsulfonyl)ethyl)amino)methyl)furan-2-yl)quinazolin-4-amine formation at 50 uM for 30 mins by LC/MS/MS analysis; assay type: ADME; conditions: recombinant enzyme, 0.5 h; in short: as §1
[12] = target: T1, Cytochrome P450 3A4; assay: Activity of recombinant CYP3A4 (unknown origin) assessed as (5-(4-(3-chloro-4-(3-fluorobenzyloxy)phenylamino)quinazolin-6-yl)furan-2-yl)methanol formation at 50 uM for 30 mins by LC/MS/MS analysis; assay type: ADME; conditions: recombinant enzyme, 0.5 h; in short: as §1
[13] = system: Liver microsome; assay: Drug metabolism in human liver microsomes assessed as 6-(5-(aminomethyl)furan-2-yl)-N-(3-chloro-4-(3-fluorobenzyloxy)phenyl)quinazolin-4-amine formation at 50 uM for 30 mins by LC/MS/MS analysis; assay type: ADME; conditions: 0.5 h; in short: as §1
[14] = target: T1, Cytochrome P450 3A4; assay: Activity of recombinant CYP3A4 (unknown origin) assessed as 5-(4-(3-chloro-4-(3-fluorobenzyloxy)phenylamino)quinazolin-6-yl)furan-2-carbaldehyde oxime formation at 50 uM for 30 mins by LC/MS/MS analysis; assay type: ADME; conditions: recombinant enzyme, 0.5 h; in short: as §1
[15] = target: T2, Cytochrome P450 3A5; assay: Activity of recombinant CYP3A5 (unknown origin) assessed as 2-chloro-4-(6-(5-((2-(methylsulfonyl)ethylamino)methyl)furan-2-yl)quinazolin-4-ylamino)phenol formation at 50 uM for 30 mins by LC/MS/MS analysis; assay type: ADME; conditions: recombinant enzyme, 0.5 h; in short: as §1
[16] = target: T2, Cytochrome P450 3A5; assay: Activity of recombinant CYP3A5 (unknown origin) assessed as 2-chloro-4-(6-(5-(hydroxy(2-(methylsulfonyl)ethylamino)methyl)furan-2-yl)quinazolin-4-ylamino)phenol formation at 50 uM for 30 mins by LC/MS/MS analysis; assay type: ADME; conditions: recombinant enzyme, 0.5 h; in short: as §1
[17] = target: T2, Cytochrome P450 3A5; assay: Activity of recombinant CYP3A5 (unknown origin) assessed as (5-(4-(3-chloro-4-(3-fluorobenzyloxy)phenylamino)quinazolin-6-yl)furan-2-yl)methanol formation at 50 uM for 30 mins by LC/MS/MS analysis; assay type: ADME; conditions: recombinant enzyme, 0.5 h; in short: as §1
[18] = system: Liver microsome; assay: Drug metabolism in human liver microsomes assessed as 2-chloro-4-(6-(5-((2-(methylsulfonyl)ethylamino)methyl)furan-2-yl)quinazolin-4-ylamino)phenol formation at 50 uM for 30 mins by LC/MS/MS analysis; assay type: ADME; conditions: 0.5 h; in short: as §1
[19] = system: Liver microsome; assay: Drug metabolism in human liver microsomes assessed as N-(3-chloro-4-(3-fluorobenzyloxy)phenyl)-6-(5-((hydroxy(2 (methylsulfonyl)ethyl)amino)methyl)furan-2-yl)quinazolin-4-amine formation at 50 uM for 30 mins by LC/MS/MS analysis; assay type: ADME; conditions: 0.5 h; in short: as §1
[20] = system: Liver microsome; assay: Drug metabolism in human liver microsomes assessed as N-((5-(4-(3-chloro-4-(3-fluorobenzyloxy)phenylamino)quinazolin-6-yl)furan-2-yl)methylene)-2-(methylsulfonyl)ethanamine oxide formation at 50 uM for 30 mins by LC/MS/MS analysis; assay type: ADME; conditions: 0.5 h; in short: as §1
[21] = system: Liver microsome; assay: Drug metabolism in human liver microsomes assessed as 2-chloro-4-(6-(5-(hydroxy(2-(methylsulfonyl)ethylamino)methyl)furan-2-yl)quinazolin-4-ylamino)phenol formation at 50 uM for 30 mins by LC/MS/MS analysis; assay type: ADME; conditions: 0.5 h; in short: as §1
[22] = target: T1, Cytochrome P450 3A4; assay: Activity of recombinant CYP3A4 (unknown origin) assessed as 2-chloro-4-(6-(5-((2-(methylsulfonyl)ethylamino)methyl)furan-2-yl)quinazolin-4-ylamino)phenol formation at 50 uM for 30 mins by LC/MS/MS analysis; assay type: ADME; conditions: recombinant enzyme, 0.5 h; in short: as §1
[23] = target: T1, Cytochrome P450 3A4; assay: Activity of recombinant CYP3A4 (unknown origin) assessed as N-((5-(4-(3-chloro-4-(3-fluorobenzyloxy)phenylamino)quinazolin-6-yl)furan-2-yl)methylene)-2-(methylsulfonyl)ethanamine oxide formation at 50 uM for 30 mins by LC/MS/MS analysis; assay type: ADME; conditions: recombinant enzyme, 0.5 h; in short: as §1
[24] = target: T2, Cytochrome P450 3A5; assay: Activity of recombinant CYP3A5 (unknown origin) assessed as N-((5-(4-(3-chloro-4-(3-fluorobenzyloxy)phenylamino)quinazolin-6-yl)furan-2-yl)methylene)-2-(methylsulfonyl)ethanamine oxide formation at 50 uM for 30 mins by LC/MS/MS analysis; assay type: ADME; conditions: recombinant enzyme, 0.5 h; in short: as §1
[25] = target: T1, Cytochrome P450 3A4; assay: Activity of recombinant CYP3A4 (unknown origin) assessed as 5-(4-(3-chloro-4-(3-fluorobenzyloxy)phenylamino)quinazolin-6-yl)furan-2-carbaldehyde formation at 50 uM for 30 mins by LC/MS/MS analysis; assay type: ADME; conditions: recombinant enzyme, 0.5 h; in short: as §1
[26] = target: T3, CYP3A4 (Homo sapiens, UniProt P08684); assay: Inhibition of recombinant CYP3A4 (unknown origin)-mediated midazolam 1-hydroxylation at 50 uM; assay type: ADME; conditions: recombinant CYP3A4, probe midazolam (1-hydroxylation)
In short: (§2)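 30 min preincubation with 50 μM test compound (DMSO) and 1 mM NADPH at 37°C in 100 mM potassium phosphate, pH 7.4. Enzyme source was HLM at 1 mg/mL or recombinant CYP3A4 + b5 at 100 pmol/mL. Residual activity assayed with midazolam (30 μM; 5 min; 37°C) at 0.05 mg/mL. 1'-hydroxymidazolam quantified by LC/MS/MS and normalised to solvent controls.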

[27] = target: T1, Cytochrome P450 3A4; assay: Activity of recombinant CYP3A4 (unknown origin) assessed as 6-(5-(aminomethyl)furan-2-yl)-N-(3-chloro-4-(3-fluorobenzyloxy)phenyl)quinazolin-4-amine formation at 50 uM for 30 mins by LC/MS/MS analysis; assay type: ADME; conditions: recombinant enzyme, 0.5 h; in short: as §1
[28] = target: T2, Cytochrome P450 3A5; assay: Inhibition of recombinant CYP3A5 (unknown origin)-mediated midazolam 1-hydroxylation at 50 uM in presence of 2 mM ferricyanide; assay type: ADME; conditions: recombinant enzyme
In short: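 Recombinant CYP3A5 + b5 (100 pmol/mL) preincubated 30 min at 37°C with test compound (50 μM) in 100 mM potassium phosphate pH 7.4, started with 1 mM NADPH. Then potassium ferricyanide (2 mM final) for 10 min at 37°C, ultracentrifugation, pellet washed. Residual midazolam (30 μM, 5 min, 37°C) 1'-hydroxylation measured by LC/MS/MS, normalized to solvent controls.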

[29] = target: CYP3A5 (Homo sapiens, UniProt P20815); assay: Inhibition of recombinant CYP3A5 (unknown origin)-mediated midazolam 1-hydroxylation at 50 uM; assay type: ADME; conditions: recombinant CYP3A5, probe midazolam (1-hydroxylation)
In short: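 Recombinant CYP3A5+b5 (100 pmol/mL) preincubated 30 min at 37°C, pH 7.4, with lapatinib 50 μM and 1 mM NADPH. Solvent controls run alongside. Residual activity measured as midazolam (30 μM, 5 min, 37°C) 1'-hydroxylation by LC/MS/MS at 0.05 mg/mL. Measured directly and after ultracentrifugation (100,000 x g, 60 min) with or without 2 mM ferricyanide (10 min). Normalized to solvent control.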

[30] = target: T3, CYP3A4; assay: Inhibition of CYP3A4-mediated midazolam 1-hydroxylation in human liver microsomes at 50 uM; assay type: ADME; conditions: probe midazolam (1-hydroxylation); in short: as §2
[31] = target: T2, Cytochrome P450 3A5; assay: Activity of recombinant CYP3A5 (unknown origin) assessed as 6-(5-(aminomethyl)furan-2-yl)-N-(3-chloro-4-(3-fluorobenzyloxy)phenyl)quinazolin-4-amine formation at 50 uM for 30 mins by LC/MS/MS analysis; assay type: ADME; conditions: recombinant enzyme, 0.5 h; in short: as §1
[32] = system: Liver microsome; assay: Drug metabolism in human liver microsomes assessed as (5-(4-(3-chloro-4-(3-fluorobenzyloxy)phenylamino)quinazolin-6-yl)furan-2-yl)methanol formation at 50 uM for 30 mins by LC/MS/MS analysis; assay type: ADME; conditions: 0.5 h; in short: as §1

T2 sequence (P20815 whole entry): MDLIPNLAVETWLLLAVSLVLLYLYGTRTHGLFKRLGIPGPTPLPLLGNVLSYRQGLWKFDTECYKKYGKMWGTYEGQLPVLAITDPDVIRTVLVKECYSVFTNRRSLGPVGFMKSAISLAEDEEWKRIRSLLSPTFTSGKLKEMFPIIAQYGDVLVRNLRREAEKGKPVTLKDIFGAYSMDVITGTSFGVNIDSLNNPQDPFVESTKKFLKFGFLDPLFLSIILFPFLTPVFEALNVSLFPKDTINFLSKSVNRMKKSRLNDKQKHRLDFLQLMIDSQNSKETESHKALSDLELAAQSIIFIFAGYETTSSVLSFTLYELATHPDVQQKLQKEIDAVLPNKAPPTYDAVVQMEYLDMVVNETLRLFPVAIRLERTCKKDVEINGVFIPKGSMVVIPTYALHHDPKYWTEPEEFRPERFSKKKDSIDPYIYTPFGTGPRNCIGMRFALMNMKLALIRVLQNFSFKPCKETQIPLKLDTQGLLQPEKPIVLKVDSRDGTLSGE
T1 sequence (P08684 whole entry): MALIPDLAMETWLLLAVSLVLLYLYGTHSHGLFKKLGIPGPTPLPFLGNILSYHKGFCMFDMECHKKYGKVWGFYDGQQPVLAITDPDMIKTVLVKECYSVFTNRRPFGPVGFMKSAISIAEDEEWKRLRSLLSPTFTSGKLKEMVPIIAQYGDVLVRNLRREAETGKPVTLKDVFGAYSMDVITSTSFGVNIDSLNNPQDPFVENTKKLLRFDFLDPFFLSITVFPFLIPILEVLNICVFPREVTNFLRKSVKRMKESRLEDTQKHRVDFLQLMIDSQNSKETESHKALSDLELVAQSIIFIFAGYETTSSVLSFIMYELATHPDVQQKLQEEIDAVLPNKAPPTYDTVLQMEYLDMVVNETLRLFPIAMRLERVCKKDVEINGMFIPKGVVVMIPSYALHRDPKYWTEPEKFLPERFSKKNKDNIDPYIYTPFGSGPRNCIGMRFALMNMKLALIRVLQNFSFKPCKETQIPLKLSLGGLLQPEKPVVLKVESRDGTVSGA
T3 sequence (P08684 whole entry): as above
Sequence of CYP3A5 (P20815 whole entry): as the sequence (P20815 whole entry) above

## CS(=O)(=O)CC/[N+]([O-])=C/c1ccc(-c2ccc3ncnc(Nc4ccc(OCc5cccc(F)c5)c(Cl)c4)c3c2)o1
[1]
  Drug metabolism: metabolite_detected
[2]
  Drug metabolism: metabolite_detected
[3]
  Ratio: 1.11
[4]
  Drug metabolism: metabolite_detected

## O=Cc1ccc(-c2ccc3ncnc(Nc4ccc(OCc5cccc(F)c5)c(Cl)c4)c3c2)o1
[1]
  Drug metabolism: metabolite_detected
[2]
  Drug metabolism: metabolite_detected
[3]
  Ratio: 1.21
[4]
  Drug metabolism: metabolite_detected

## CS(=O)(=O)CCNC(O)c1ccc(-c2ccc3ncnc(Nc4ccc(O)c(Cl)c4)c3c2)o1 (centres undefined)
[1]
  Drug metabolism: metabolite_detected
[2]
  Drug metabolism: metabolite_detected
[3]
  Ratio: 0.78
[4]
  Drug metabolism: metabolite_detected

## OCc1ccc(-c2ccc3ncnc(Nc4ccc(OCc5cccc(F)c5)c(Cl)c4)c3c2)o1
[1]
  Drug metabolism: metabolite_detected
[2]
  Drug metabolism: metabolite_detected
[3]
  Ratio: 1.13
[4]
  Drug metabolism: metabolite_detected

## CS(=O)(=O)CCNCc1ccc(-c2ccc3ncnc(Nc4ccc(OCc5cccc(F)c5)c(Cl)c4)c3c2)o1 [LAPATINIB]
[5]
  Drug metabolism: metabolite_detected
[6]
  Drug metabolism: metabolite_detected
[7]
  Drug metabolism: metabolite_detected
[8]
  Drug metabolism: metabolite_detected
[9]
  Drug metabolism: metabolite_detected
[10]
  Drug metabolism: metabolite_detected
[11]
  Drug metabolism: metabolite_detected
[12]
  Drug metabolism: metabolite_detected
[13]
  Drug metabolism: metabolite_detected
[14]
  Drug metabolism: metabolite_detected
[15]
  Drug metabolism: metabolite_detected
[16]
  Drug metabolism: metabolite_detected
[17]
  Drug metabolism: metabolite_detected
[18]
  Drug metabolism: metabolite_detected
[19]
  Drug metabolism: metabolite_detected
[20]
  Drug metabolism: metabolite_detected
[21]
  Drug metabolism: metabolite_detected
[22]
  Drug metabolism: metabolite_detected
[23]
  Drug metabolism: metabolite_detected
[24]
  Drug metabolism: metabolite_detected
[25]
  Drug metabolism: metabolite_detected
[26]
  inhibition at 50 µM: 45%
[27]
  Drug metabolism: metabolite_detected
[28]
  inhibition (INH): Active
[29]
  inhibition at 50 µM: < 15%
[30]
  inhibition at 50 µM: 45%
[31]
  Drug metabolism: metabolite_detected
[32]
  Drug metabolism: metabolite_detected
